Test results: publication PMC3033481 (Journal of the American Chemical Society, 2011)
Entries after “also recorded” stand apart in the source; their conditions may differ.

Experiments:
[1] = system: BrdU+ cells in the hippocampal dentate gyrus; assay: In vivo neurogenesis; set-up: species or system C57BL/J6 mice; details: for proneurogenic activity (BrdU+ cells in dentate gyrus), in words: 10 μM solution infused ICV, 12 μL/day, 7 days, live mice
Outline: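 Adult (12-week-old) wild-type C57BL/J6 mice, 4 per compound. Test compound solutions (10–0.01 μM) delivered by osmotic minipump into the left lateral ventricle at 12 μL/day for 7 days; the vehicle was artificial CSF. BrdU+ cells counted in SGZ/dentate gyrus of the contralateral hemisphere, every fifth 40 μm section, normalized to dentate volume. Mean ± SEM.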

[2] = system: neurogenesis in the dentate gyrus; details: rats, cited from earlier work
[3] = system: embryonic, weaning or adult mice; details: mouse, in vivo; cited from earlier work
[4] = system: dentate gyrus in mice deficient in the npas3 gene; details: cited from earlier work
[5] = mouse, in vivo, cited from earlier work
HeLa cells = assay: Cell viability assay; assay type: cell-based
neural precursor cells = details: time-course experiments; cited from earlier work
[6] = system: BrdU+ cells in the hippocampal dentate gyrus; details: cited from earlier work
neurogenesis = details: cited from earlier work
histamine H2 receptor = histamine H2 receptor (Homo sapiens, UniProt P25021); assay: Histamine H2 competition binding assay; details: for Histamine H2 binding (% displacement @ 10 μM): displacement of [125I]aminopotentidine (0.1 nM) with 10 μM drug
hERG channel = hERG channel (Homo sapiens, UniProt Q12809)
Chain of hERG channel (Q12809 whole entry): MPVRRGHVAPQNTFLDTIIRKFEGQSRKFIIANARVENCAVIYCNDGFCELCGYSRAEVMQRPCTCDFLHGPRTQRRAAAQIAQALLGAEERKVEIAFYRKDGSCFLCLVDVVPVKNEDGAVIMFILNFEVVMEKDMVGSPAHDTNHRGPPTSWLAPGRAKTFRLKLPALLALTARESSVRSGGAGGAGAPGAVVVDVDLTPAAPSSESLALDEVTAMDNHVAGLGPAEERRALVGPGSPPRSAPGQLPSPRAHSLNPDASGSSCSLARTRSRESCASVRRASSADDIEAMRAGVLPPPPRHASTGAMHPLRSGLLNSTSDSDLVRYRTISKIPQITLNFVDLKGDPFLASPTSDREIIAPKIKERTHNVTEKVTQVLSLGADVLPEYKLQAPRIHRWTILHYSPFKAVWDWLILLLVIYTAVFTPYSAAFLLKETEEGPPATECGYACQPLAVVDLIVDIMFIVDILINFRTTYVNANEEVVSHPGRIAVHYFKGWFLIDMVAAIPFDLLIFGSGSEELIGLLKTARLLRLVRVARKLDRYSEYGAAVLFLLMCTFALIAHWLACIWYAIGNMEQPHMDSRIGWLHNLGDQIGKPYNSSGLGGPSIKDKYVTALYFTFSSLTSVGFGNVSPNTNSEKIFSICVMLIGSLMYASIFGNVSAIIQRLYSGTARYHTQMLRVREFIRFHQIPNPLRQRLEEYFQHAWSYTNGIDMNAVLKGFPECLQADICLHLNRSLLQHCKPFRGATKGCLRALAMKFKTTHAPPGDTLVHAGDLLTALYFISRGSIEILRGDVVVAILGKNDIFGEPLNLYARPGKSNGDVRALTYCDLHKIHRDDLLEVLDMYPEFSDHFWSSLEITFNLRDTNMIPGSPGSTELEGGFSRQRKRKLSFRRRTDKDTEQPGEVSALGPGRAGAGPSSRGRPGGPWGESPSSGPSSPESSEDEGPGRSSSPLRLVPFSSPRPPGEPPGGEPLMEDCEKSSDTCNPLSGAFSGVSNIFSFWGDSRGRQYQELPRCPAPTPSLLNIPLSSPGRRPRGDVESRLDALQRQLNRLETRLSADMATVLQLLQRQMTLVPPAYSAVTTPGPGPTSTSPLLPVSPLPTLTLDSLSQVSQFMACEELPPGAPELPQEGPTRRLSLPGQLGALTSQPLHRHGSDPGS

Chain of histamine H2 receptor (P25021 whole entry): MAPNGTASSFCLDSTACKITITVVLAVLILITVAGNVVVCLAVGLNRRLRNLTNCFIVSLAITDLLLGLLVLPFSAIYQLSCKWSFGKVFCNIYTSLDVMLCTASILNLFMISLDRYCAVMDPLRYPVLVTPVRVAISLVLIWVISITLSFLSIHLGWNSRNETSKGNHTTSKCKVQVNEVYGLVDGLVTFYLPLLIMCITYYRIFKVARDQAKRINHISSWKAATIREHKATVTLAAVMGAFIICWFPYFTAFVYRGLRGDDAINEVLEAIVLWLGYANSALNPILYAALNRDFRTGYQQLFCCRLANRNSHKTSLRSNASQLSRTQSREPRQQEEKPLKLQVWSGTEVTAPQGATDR

OC(CNc1ccccc1)Cn1c2ccc(Cl)cc2c2cc(Cl)ccc21 (centres unmarked) [Compound 1]
proneurogenic activity (BrdU+ cells in dentate gyrus), in words [1]: did not appear active

OC(CNc1ccccc1)Cn1c2ccccc2c2ccccc21 (centres unmarked) [Compound 2]
proneurogenic activity (BrdU+ cells in dentate gyrus), in words [1]: did not appear active

CCOc1ccc(NCC(O)Cn2c3ccc(Br)cc3c3cc(Br)ccc32)cc1 (centres unmarked) [Compound 4-OEt]
proneurogenic activity (BrdU+ cells in dentate gyrus), in words [1]: highly active

COc1cccc(NCC(O)Cn2c3ccc(Br)cc3c3cc(Br)ccc32)c1 (centres unmarked) [Compound 7]
proneurogenic activity (BrdU+ cells in dentate gyrus), in words [1]: well tolerated; also recorded: little effect on activity
difference in activity between the two enantiomers ([1]; enantiomeric pairs tested, same enantiomer more active in all three cases): significant difference in activity

COc1ccc(NCC(O)Cn2c3ccc(Br)cc3c3cc(Br)ccc32)cc1 (centres unmarked) [Compound 8]
proneurogenic activity (BrdU+ cells in dentate gyrus), in words [1]: well tolerated; also recorded: highly active

OC(CNc1ccccc1)Cn1c2ccc(Cl)cc2c2cc(Cl)ccc21 (centres unmarked) [Compound 17]
proneurogenic activity (BrdU+ cells in dentate gyrus), in words [1]: little activity

CCOc1cccc(NCC(O)Cn2c3ccc(Br)cc3c3cc(Br)ccc32)c1 (centres unmarked) [Compound 21]
proneurogenic activity (BrdU+ cells in dentate gyrus), in words [1]: essentially abrogated activity

[N-]=[N+]=Nc1cccc(NCC(O)Cn2c3ccc(Br)cc3c3cc(Br)ccc32)c1 (centres unmarked) [Compound 22]
proneurogenic activity (BrdU+ cells in dentate gyrus), in words [1]: substantially decreased activity

[N-]=[N+]=Nc1ccc(NCC(O)Cn2c3ccc(Br)cc3c3cc(Br)ccc32)cc1 (centres unmarked) [Compound 23]
proneurogenic activity (BrdU+ cells in dentate gyrus), in words [1]: highly active

FC(CNc1ccccc1)Cn1c2ccc(Br)cc2c2cc(Br)ccc21 (centres unmarked) [Compound 52]
proneurogenic activity (BrdU+ cells in dentate gyrus), in words [1]: gains little from fluorination

COc1ccc(NCC(F)Cn2c3ccc(Br)cc3c3cc(Br)ccc32)cc1 (centres unmarked) [Compound 54]
proneurogenic activity (BrdU+ cells in dentate gyrus), in words [1]: improved by fluorination

OC(CNc1ccccc1)Cn1c2ccc(Br)cc2c2cc(Br)ccc21 (centres unmarked) [Compound P7C3]
cognitive capacity ([2]; as a function of terminal aging): preserved cognitive capacity
neurogenesis in the dentate gyrus ([2]; terminal aging): enhanced neurogenesis in the dentate gyrus
neuron cell death ([2]; terminal aging): impeded neuron cell death
toxicity to mice [3]: not toxic
structure and function of the dentate gyrus [4]: repair the structure and function of the dentate gyrus
AUC brain: AUC plasma ratio ([5]; po): 3.7
oral availability, in words [5]: orally available
Half life in cell culture, Mouse hepatocytes (mouse hepatocytes): >4 h
GI50 (HeLa cells): 5.1 µM
Half life in cell culture, Human hepatocytes (human hepatocytes): >4 h
proliferation of neural precursor cells (neural precursor cells): does not stimulate proliferation
neurogenesis activity, 1 μM solution ([6]; 1 μM solution infused ICV, 12 μL/day for 7 days): maintains activity
number of BrdU+ cells relative to mice treated with vehicle alone ([6]; 10 μM ICV, 7 days, vehicle artificial CSF, similar number as FGF-2): approximately twice
neurogenesis activity, oral dose 1 mg/kg (neurogenesis; oral dose 1 mg/kg): measurable activity
neurogenesis activity, oral dose 5 mg/kg (neurogenesis; oral dose of 5 mg/kg): maximal neurogenesis activity
Histamine H2 binding, in words (histamine H2 receptor; 10 μM drug): modest binding
Histamine H2 binding (% displacement @ 10 μM) (histamine H2 receptor): 63 % displacement
hERG binding (% displacement @ 10 μM) (hERG channel): 92 % displacement

Cc1ccc2c(c1)c1c(n2CCc2ccc(C)nc2)CCN(C)C1 [dimebon, reference compound]
proneurogenic activity (BrdU+ cells in dentate gyrus), in words [1]: active in our neurogenesis assay, but substantially less so than P7C3
Histamine H2 binding (% displacement @ 10 μM) (histamine H2 receptor): 99 % displacement
